Compound activity (PubChem BioAssay)
Only some compounds are listed: those with a hit (about 2.9% of all), similar ones and a draw of the others.
Jurkat tox 60K = reduces viability or proliferation of Jurkat cells. actives 1.2% (n = 56,000). inhibition, % at 4 µM. Jurkat E6.1 viability, ATP luminescence, 48 h;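 active = inhibition above the mean inhibition of all tested compounds plus 3 SD, cut at about 28% in these data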
MT1-MMP txn act = activates MT1-MMP transcription | actives 0.16% (n = 86,000) | HT1080 MT1-MMP promoter luciferase reporter, luminescence, overnight; hits give high values | activation factor at 10 µM;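 active = activation factor of at least 2 for MT1-MMP transcription at 10 µM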
RORA act = RORA (human) activation; CHO-K1 Gal4-RORA LBD luciferase reporter, luminescence; percent increase over mock-subtracted basal signal; activation, % at 10 µM; actives 1.5% (n = 65,000); AID 560;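 active = activation above the mean of all tested compounds plus 3 SD, cut at about 49% in these data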;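 also: 0% = DMSO-treated RORA cells and 100% = added signal equal to DMSO minus mock-transfected cells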
Target sequence (P35398 whole entry, looked up, the tested form may be a part): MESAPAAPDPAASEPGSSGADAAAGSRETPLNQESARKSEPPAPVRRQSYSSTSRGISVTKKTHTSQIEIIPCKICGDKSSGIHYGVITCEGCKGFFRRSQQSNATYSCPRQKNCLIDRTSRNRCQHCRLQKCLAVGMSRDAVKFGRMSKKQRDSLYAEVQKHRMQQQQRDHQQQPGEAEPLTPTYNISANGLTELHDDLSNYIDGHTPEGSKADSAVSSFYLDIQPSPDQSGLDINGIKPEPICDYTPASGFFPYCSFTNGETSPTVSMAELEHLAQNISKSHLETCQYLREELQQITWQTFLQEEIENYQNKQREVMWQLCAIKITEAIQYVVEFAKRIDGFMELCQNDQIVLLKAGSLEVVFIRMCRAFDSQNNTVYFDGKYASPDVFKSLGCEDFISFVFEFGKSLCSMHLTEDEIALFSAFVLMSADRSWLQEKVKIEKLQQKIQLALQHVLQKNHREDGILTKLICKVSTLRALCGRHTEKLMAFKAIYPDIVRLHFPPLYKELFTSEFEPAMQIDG
HEK293 NFkB inh = lowers PMA/ionomycin-induced NF-kB signal in HEK293 cells | HEK-293 NF-kB luciferase reporter, luminescence | inhibition, % at 3 µM | actives 0.21% (n = 62,000) | AID 465;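 active = inhibition above the mean of all tested compounds plus 3 SD, cut at about 40% in these data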;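 also: 0% = stimulated DMSO wells and 100% = 10 µM reference inhibitor 5653914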
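Timing: 1 h pretreatment, 16 h stimulation, 37 °C; system: HEK-293 cells with stable firefly luciferase reporter driven by four HIV NF-kB elements; doses: 3 µM once, 0.30% DMSO; measured by: luciferase luminescence; control set: DMSO and 10 µM reference inhibitor; repeats: single test; reagent: PMA plus ionomycin mix as NF-kB-activating stimulus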
SF-1 act = activators of human nuclear receptor SF-1. activation, % at 10 µM. AID 522. Q13285. actives 1.9% (n = 65,000). CHO-K1 Gal4-SF-1 LBD luciferase reporter; % increase over DMSO SF-1-specific signal;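 active = activation above the mean activation of all tested compounds plus 3 SD, cut at about 50% in these data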
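Compound – one dose, 10 µM compound, 1% DMSO · Test system – transient Gal4-SF-1 LBD reporter, CHO-K1 · Input – 4,000 cells in each well · Read-out basis – percent activation relative to DMSO median and mock-transfected background · Replicates – single measurement per compound · Technique – steady-glow luciferase luminescence, read after 15 min reagent incubation · Timing – 20 h compound treatment, 37 °C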
The depositor's hits bear a star; nt = not tested or not shown.

SMILES	Jurkat tox 60K	MT1-MMP txn act	RORA act	HEK293 NFkB inh	SF-1 act
c1ccc(CSCc2cn3ccsc3n2)cc1	2.5	1.7	57.6*	-21.1	53.8*
CCOc1ccc2[nH]c(=O)c(C(c3nnnn3Cc3ccco3)N3CCCC(C)C3)cc2c1 (stereo not drawn)	-7.6	1.1	-10.7	-4.2	-11.6
CN(C)CC(C(=O)c1ccccc1)c1ccccc1 (stereo not drawn)	101.2*	0.3	-43.0	31.6	-68.1
Cc1cccc(C(=O)Nc2ccccc2C(=O)OCc2c(C)noc2C)c1	1.3	nt	-10.3	15.7	-7.3
O=C(COc1ccc(Cl)cc1Cl)Nc1ccc(Cl)cn1	-7.3	0.9	29.8	-43.8	30.8
CCCc1cc2c(n1Cc1cc(F)cc(F)c1)C(C)C1CN(C(=O)c3ccccc3)C(C)(C(=O)OC)C21 (stereo not drawn)	nt	1.1	nt	nt	nt
Cc1cc(/C=N/n2cnnc2)c(C)n1-c1cc(Cl)ccc1Cl	14.6	1	-11.6	23.6	3.8
C=CCSc1nnc2c(n1)[nH]c1c(C)cccc12	9.5	1.6	84.1*	-43.5	31.1
c1ccc(OCc2nc(-c3ccccc3)no2)cc1	0.0	1.6	39.9	4.0	55.5*
CCN(CC)c1ccc2cc(NC(=O)CCC(=O)O)c(=O)oc2c1	-6.9	nt	-66.2	53.1*	-59.3
COc1cc(NC(=O)C(C)C)ccc1NC(=O)c1ccco1	-1.3	1.1	44.1	-23.2	53.8*
COCCOC(=O)c1[nH]c2c(c1C)C(=O)CC(c1ccccc1)C2 (stereo not drawn)	nt	nt	-22.7	29.5	-19.4
CCOC(=O)C1(C(F)(F)F)N=C(C(F)(F)F)Nc2ccccc21 (stereo not drawn)	nt	1.1	nt	nt	nt
CC(C)Oc1ccc(C2/C(=C(/O)c3ccc(F)cc3)C(=O)C(=O)N2CCCN(C)C)cc1 (stereo not drawn)	-9.8	1	8.9	0.3	4.1
Cc1ccccc1Nc1nc(N)nc(COC(=O)c2cccn2C)n1	6.4	1.4	60.3*	-46.3	65.5*
Brc1ccc(C2=Nn3c(nnc3-c3n[nH]c4c3CCC4)SC2)cc1	78.9*	0.5	-15.7	32.2	-9.0
COCCOC(=O)c1[nH]c2c(c1C)C(=O)CC(c1ccc(F)cc1)C2 (stereo not drawn)	75.4*	1.2	25.8	7.7	24.3
Cc1cnc(NC(=O)CSc2nnc(-c3ccccc3)o2)s1	-1.9	1.2	20.6	-24.8	87.9*
CCOC(=O)c1ccccc1NC(=O)Cn1c(-c2nonc2N)nc2ccccc21	97.6*	0.7	-21.2	46.9*	-46.8
O=C(c1cc2c(s1)-c1ccccc1OC2)N1CCCC1	-1.2	1.6	83.8*	-11.3	47.6
Cc1ccccc1Cn1c(=O)n(CCCC(=O)NCc2ccco2)c(=O)c2ccccc21	3.4	1	-1.4	12.9	24.6
S=C(c1ccc(-c2ccc(Cl)c(Cl)c2)o1)N1CCOCC1	7.3	1.4	44.8	-25.4	44.4
CCCOC(=O)c1sc2nc3c(cc2c1N)C(=O)CCC3	4.7	1.3	35.1	-21.6	60.5*
Cn1cccc1C(=O)OCc1cc(Cl)cc2c1OCOC2	-1.9	1.5	23.8	12.4	60.2*
COc1ccc(CN(C(=O)CO)[C@@H](CO[Si](c2ccccc2)(c2ccccc2)C(C)(C)C)c2cccc(NC(C)=O)c2OC)cc1OC	nt	1.2	nt	nt	nt
SMILES	Jurkat tox 60K	MT1-MMP txn act	RORA act	HEK293 NFkB inh	SF-1 act
Cc1cc(C)nc(SCc2nc(N)nc(-c3ccccc3O)n2)n1	7.9	1	-6.0	-4.2	25.0
CC(C)Sc1nnc(Nc2ccccc2)s1	-2.6	1.3	44.2	-22.5	105.8*
CCCC(=O)Nc1ccc(NC(=O)c2ccccn2)cn1	nt	0.9	89.1*	-15.1	27.4
COc1cccc(CNC(=O)c2cc3oc4ccccc4c3n2C)c1OC	29.4*	1	-7.8	18.1	-4.6
COc1cc(C2C(C#N)=C(C)NC3=C2C(=O)c2ccccc23)cc(OC)c1OC (stereo not drawn)	99.6*	0.5	-38.4	43.0*	-82.5
COCCOC(=O)c1[nH]c2c(c1C)C(=O)CC(c1ccc(N(C)C)cc1)C2 (stereo not drawn)	-3.7	1.4	14.4	4.6	7.6
CCOC(=O)C1(C)/C(=N/Nc2ccccc2Cl)C(=O)C(=O)N1c1ccccc1 (stereo not drawn)	nt	1.1	nt	nt	nt
COCCn1c(C)cc(C(=O)COC(=O)C23CC4CC(CC(O)(C4)C2)C3)c1C	-4.2	0.6	12.9	-26.0	77.2*
N#Cc1nc(COc2cccc(Cl)c2)oc1NCc1ccco1	-1.4	nt	65.7*	0.8	40.0
C/C(N)=C(/C#N)C(=O)COC(=O)C1CCC(C(C)(C)C)CC1 (stereo not drawn)	nt	1	nt	nt	nt
CCn1c(C(=O)Nc2ccsc2C(=O)OC)cc2sc(Cl)cc21	-0.7	1.2	-0.8	20.7	8.2
O=C(c1cc(-c2cccc(O)c2)on1)N1CCOCC1	4.2	0.6	-18.6	18.2	0.3
COc1cccc(C(=O)Nc2cccc(SC)c2)c1	-5.5	1.1	51.3*	-19.1	80.7*
COC(=O)c1ccc(C(NC(=O)OCc2ccccc2)/C(F)=C/[C@@H](C)C(=O)NCc2nn(-c3ccccc3)nc2C)cc1 (stereo partly drawn)	nt	1.5	nt	nt	nt
Cc1ccc(-c2cc3c(nn2)-c2ccccc2C3=O)cc1	16.5	nt	-82.7	62.5*	-88.2
CNC(=O)C1CC(=O)N(CCCc2ccccc2)C(=Nc2ccccc2)S1 (stereo not drawn)	nt	1.1	nt	nt	nt
Nc1nc(-c2ccccc2)cc(-c2ccccc2O)n1	11.4	1.2	49.2*	-45.4	18.8
CCN(CC)c1ccc(-c2nnc(SCC(=O)Nc3ccccc3C#N)n2-c2ccccc2)cc1	nt	1.2	nt	nt	nt
Nc1nc(CSc2nc3ccccc3[nH]2)nc(N2CCOCC2)n1	3.4	1.1	-10.9	10.5	12.4
CN(C(=S)Nc1ccccc1F)C1(c2ccccc2Cl)CCCCC1=O (stereo not drawn)	nt	1.1	nt	nt	nt
Cc1cccc2cc3c(N)c(C(=O)N4CCOCC4)sc3nc12	75.5*	0.7	2.4	2.7	-1.6
CN1C(=O)CSc2ccc(NC(=O)N3CCc4ccccc43)cc21	0.6	1.2	74.8*	-56.0	104.8*
CCOc1ccc(S(=O)(=O)n2nnc3ccccc32)cc1C(C)C	-6.8	1.1	-15.1	11.4	-2.8
COc1ccc(NC(=O)Nc2ccc3nccnc3c2)cc1	5.5	1.3	57.2*	-41.2	51.0*
O=c1cc(CSc2nnc(-c3cccs3)n2Cc2ccccc2)nc2sc3ccccc3n12	70.7*	1	-25.9	22.8	16.7
SMILES	Jurkat tox 60K	MT1-MMP txn act	RORA act	HEK293 NFkB inh	SF-1 act
CCOc1ccc2c(c1)C(c1ccccc1)=NNC(c1ccccc1)=N2	nt	1.2	nt	nt	nt
Cc1csc(NC(=O)c2cnc3ccccn3c2=O)n1	6.1	1.3	34.2	-23.1	61.0*
COc1cc(Cl)c(S(=O)(=O)NCc2ccccn2)cc1Cl	nt	1.1	nt	nt	nt
O=C(O)CN1C(=O)c2cccc(Oc3ccc(Cl)cc3)c2C1=O	6.9	1.1	-1.0	13.6	-12.6
O=C(c1ccco1)N1CCN(CC(O)COc2ccc3oc4ccccc4c3c2)CC1 (stereo not drawn)	3.9	1.1	-12.1	2.4	-8.8
CN(C)C(=O)c1c(NC(=O)c2ccco2)sc2c1CCCCC2	nt	1.5	nt	nt	nt
Cc1ccc(C)c(N(CC(=O)NCCSCc2ccco2)S(C)(=O)=O)c1	-4.4	1.1	-0.7	7.0	1.1
COCCNC(=O)c1cc2c(=O)n(C)c3ccccc3c2n1C	-2.6	1.1	-1.5	11.3	-11.2
